Test results as given in ChEMBL document CHEMBL4387724, “2-Pyridineformamide N(4)-ring incorporated thiosemicarbazones inhibit MCF-7 cells by inhibiting JNK pathway” (Bioorg Med Chem Lett, 2019).

Tests used:
MCF7 [1] = assay: Cytotoxicity against human MCF7 cells assessed as reduction in cell growth incubated for 72 hrs by MTT assay; format: functional, cell-based; conditions: MCF7, 72 h
Method in brief: (§1)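 Cells grown in DMEM with 10% FBS and penicillin-streptomycin at 37 °C, 5% CO2, seeded at 3000 cells/well and attached overnight. Screening series given at 1, 3, 10, 100 μM; follow-up agent at 100 nM–3 μM; both 72 h, with 0.1% DMSO vehicle. MTT (5 mg/mL stock) added for 3 h at 37 °C, formazan dissolved in DMSO, absorbance read at 570 nm. Viability expressed as % of DMSO-treated wells from replicates.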

A-431 [2] = assay: Cytotoxicity against human A431 cells assessed as reduction in cell growth incubated for 72 hrs by MTT assay; format: functional, cell-based; conditions: A-431, 72 h; method in brief: as §1
A-375 [3] = assay: Cytotoxicity against human A375 cells assessed as reduction in cell growth incubated for 72 hrs by MTT assay; format: functional, cell-based; conditions: A-375, 72 h; method in brief: as §1
HeLa [4] = assay: Cytotoxicity against human HeLa cells assessed as reduction in cell growth incubated for 72 hrs by MTT assay; format: functional, cell-based; method in brief: as §1
A-375 [5] = assay: Cytotoxicity against human A375 cells assessed as reduction in cell growth at 1 uM incubated for 72 hrs by MTT assay relative to control; format: functional; conditions: A-375, 72 h, read-out: GI; method in brief: as §1
A-375 [6] = assay: Cytotoxicity against human A375 cells assessed as reduction in cell growth at 3 uM incubated for 72 hrs by MTT assay relative to control; format: functional; conditions: A-375, 72 h, read-out: GI; method in brief: as §1
A-375 [7] = assay: Cytotoxicity against human A375 cells assessed as reduction in cell growth at 10 uM incubated for 72 hrs by MTT assay relative to control; format: functional; conditions: A-375, 72 h, read-out: GI; method in brief: as §1
A-375 [8] = assay: Cytotoxicity against human A375 cells assessed as reduction in cell growth at 30 uM incubated for 72 hrs by MTT assay relative to control; format: functional; conditions: A-375, 72 h, read-out: GI
A-375 [9] = assay: Cytotoxicity against human A375 cells assessed as reduction in cell growth at 100 uM incubated for 72 hrs by MTT assay relative to control; format: functional; conditions: A-375, 72 h, read-out: GI; method in brief: as §1
A-431 [10] = assay: Cytotoxicity against human A431 cells assessed as reduction in cell growth at 1 uM incubated for 72 hrs by MTT assay relative to control; format: functional; conditions: A-431, 72 h, read-out: GI; method in brief: as §1
A-431 [11] = assay: Cytotoxicity against human A431 cells assessed as reduction in cell growth at 3 uM incubated for 72 hrs by MTT assay relative to control; format: functional; conditions: A-431, 72 h, read-out: GI; method in brief: as §1
A-431 [12] = assay: Cytotoxicity against human A431 cells assessed as reduction in cell growth at 10 uM incubated for 72 hrs by MTT assay relative to control; format: functional; conditions: A-431, 72 h, read-out: GI; method in brief: as §1
A-431 [13] = assay: Cytotoxicity against human A431 cells assessed as reduction in cell growth at 30 uM incubated for 72 hrs by MTT assay relative to control; format: functional; conditions: A-431, 72 h, read-out: GI
A-431 [14] = assay: Cytotoxicity against human A431 cells assessed as reduction in cell growth at 100 uM incubated for 72 hrs by MTT assay relative to control; format: functional; conditions: A-431, 72 h, read-out: GI; method in brief: as §1
HeLa [15] = assay: Cytotoxicity against human HeLa cells assessed as reduction in cell growth at 1 uM incubated for 72 hrs by MTT assay relative to control; format: functional; conditions: read-out: GI; method in brief: as §1
HeLa [16] = assay: Cytotoxicity against human HeLa cells assessed as reduction in cell growth at 3 uM incubated for 72 hrs by MTT assay relative to control; format: functional; conditions: read-out: GI; method in brief: as §1
HeLa [17] = assay: Cytotoxicity against human HeLa cells assessed as reduction in cell growth at 10 uM incubated for 72 hrs by MTT assay relative to control; format: functional; conditions: read-out: GI; method in brief: as §1
HeLa [18] = assay: Cytotoxicity against human HeLa cells assessed as reduction in cell growth at 30 uM incubated for 72 hrs by MTT assay relative to control; format: functional; conditions: read-out: GI
HeLa [19] = assay: Cytotoxicity against human HeLa cells assessed as reduction in cell growth at 100 uM incubated for 72 hrs by MTT assay relative to control; format: functional; conditions: read-out: GI; method in brief: as §1
MCF7 [20] = assay: Cytotoxicity against human MCF7 cells assessed as reduction in cell growth at 1 uM incubated for 72 hrs by MTT assay relative to control; format: functional; conditions: MCF7, 72 h, read-out: GI; method in brief: as §1
MCF7 [21] = assay: Cytotoxicity against human MCF7 cells assessed as reduction in cell growth at 3 uM incubated for 72 hrs by MTT assay relative to control; format: functional; conditions: MCF7, 72 h, read-out: GI; method in brief: as §1
MCF7 [22] = assay: Cytotoxicity against human MCF7 cells assessed as reduction in cell growth at 10 uM incubated for 72 hrs by MTT assay relative to control; format: functional; conditions: MCF7, 72 h, read-out: GI; method in brief: as §1
MCF7 [23] = assay: Cytotoxicity against human MCF7 cells assessed as reduction in cell growth at 30 uM incubated for 72 hrs by MTT assay relative to control; format: functional; conditions: MCF7, 72 h, read-out: GI
MCF7 [24] = assay: Cytotoxicity against human MCF7 cells assessed as reduction in cell growth at 100 uM incubated for 72 hrs by MTT assay relative to control; format: functional; conditions: MCF7, 72 h, read-out: GI; method in brief: as §1

Structure (SMILES)	IC50 (MCF7 [1]) [µM]	IC50 (A-431 [2]) [µM]	IC50 (A-375 [3]) [µM]	IC50 (HeLa [4]) [µM]	inhibition of growth at 1 µM (A-375 [5]) [%]	inhibition of growth at 3 µM (A-375 [6]) [%]	inhibition of growth at 10 µM (A-375 [7]) [%]	inhibition of growth at 30 µM (A-375 [8]) [%]	inhibition of growth at 100 µM (A-375 [9]) [%]	inhibition of growth at 1 µM (A-431 [10]) [%]	inhibition of growth at 3 µM (A-431 [11]) [%]	inhibition of growth at 10 µM (A-431 [12]) [%]	inhibition of growth at 30 µM (A-431 [13]) [%]	inhibition of growth at 100 µM (A-431 [14]) [%]	inhibition of growth at 1 µM (HeLa [15]) [%]	inhibition of growth at 3 µM (HeLa [16]) [%]	inhibition of growth at 10 µM (HeLa [17]) [%]	inhibition of growth at 30 µM (HeLa [18]) [%]	inhibition of growth at 100 µM (HeLa [19]) [%]	inhibition of growth at 1 µM (MCF7 [20]) [%]	also measured
Cc1cccc(/C(N)=N/NC(=S)N2CCCCCC2)n1	54.7	14.7	1.8	1	39.6	64.5	79.9	70.3	80.9	42.8	44.1	45.8	63.5	76.7	49.5	63.6	71.7	81.2	82.7	6.3	inhibition of growth at 3 µM (MCF7 [21]): 15.7%; inhibition of growth at 10 µM (MCF7 [22]): 21.5%; inhibition of growth at 30 µM (MCF7 [23]): 38.8%; inhibition of growth at 100 µM (MCF7 [24]): 70.2%
Cc1ccnc(/C(N)=N/NC(=S)N2CCOCC2)c1	> 100	6.8	1.6	38.5	43.2	66.6	86	87.4	90.6	33.6	35.5	62	74.6	82.8	39.1	44.7	49.1	45.2	82.7	1.22	inhibition of growth at 3 µM (MCF7 [21]): 5.07%; inhibition of growth at 10 µM (MCF7 [22]): 6.86%; inhibition of growth at 30 µM (MCF7 [23]): 8.16%; inhibition of growth at 100 µM (MCF7 [24]): 12.8%
Cc1ccnc(/C(N)=N/NC(=S)N2CCSCC2)c1	6.9	7.2	1.2	15.5	47.7	67.2	74.5	84.9	89.9	34.6	34.7	60	75.3	79.6	41.1	40.4	39.2	78.3	91.6	3.89	inhibition of growth at 3 µM (MCF7 [21]): 33.8%; inhibition of growth at 10 µM (MCF7 [22]): 62.5%; inhibition of growth at 30 µM (MCF7 [23]): 74.2%; inhibition of growth at 100 µM (MCF7 [24]): 76.8%
N/C(=N\NC(=S)N1CCCC1)c1ccccn1	3.6	1.7	0.6	6.2	65.7	80	83.9	86	87.8	39.8	70.9	77.2	85.2	83.8	24.7	38.5	63.5	84.5	89.1	45.9	inhibition of growth at 3 µM (MCF7 [21]): 49.8%; inhibition of growth at 10 µM (MCF7 [22]): 51.7%; inhibition of growth at 30 µM (MCF7 [23]): 54.6%; inhibition of growth at 100 µM (MCF7 [24]): 74.9%
Cc1cccc(/C(N)=N/NC(=S)N2CCSCC2)n1	> 100	2.6	1.4	1.8	47.2	60.1	62.6	73.1	77.4	42.8	51.7	53.2	64.5	80.7	46.5	54.6	67.6	85.3	81.6	7.3	inhibition of growth at 3 µM (MCF7 [21]): 20.6%; inhibition of growth at 10 µM (MCF7 [22]): 22.5%; inhibition of growth at 30 µM (MCF7 [23]): 38.6%; inhibition of growth at 100 µM (MCF7 [24]): 46.8%
N/C(=N\NC(=S)N1CCCCCC1)c1ccccn1	2.6	3	0.74	6	67	78.6	86.5	90	89	18.8	50.3	67	72.3	77.5	21.3	36.6	67.4	82.9	88.7	25.3	inhibition of growth at 3 µM (MCF7 [21]): 56%; inhibition of growth at 10 µM (MCF7 [22]): 62.2%; inhibition of growth at 30 µM (MCF7 [23]): 76.5%; inhibition of growth at 100 µM (MCF7 [24]): 84%
N/C(=N\NC(=S)N1CCN(c2ccccn2)CC1)c1ccc(F)cn1	22	13.4	1.4	2	49.3	53.1	56.8	73.2	76.2	31.1	43	47.4	62.3	77.1	22.5	77.3	80	87	83	13.4	inhibition of growth at 3 µM (MCF7 [21]): 27.1%; inhibition of growth at 10 µM (MCF7 [22]): 35.8%; inhibition of growth at 30 µM (MCF7 [23]): 58.6%; inhibition of growth at 100 µM (MCF7 [24]): 74.3%
Cc1ccnc(/C(N)=N/NC(=S)N2CCN(c3ccccn3)CC2)c1	12.3	15.5	0.78	10.5	64.4	74.8	76	79.4	81	28.9	34.7	44	65.7	75.5	40.4	42.5	49.2	77	85.6	21	inhibition of growth at 3 µM (MCF7 [21]): 32.8%; inhibition of growth at 10 µM (MCF7 [22]): 32.1%; inhibition of growth at 30 µM (MCF7 [23]): 63.8%; inhibition of growth at 100 µM (MCF7 [24]): 63.4%
